hDAT+cocaine = modulates human dopamine transporter uptake under cocaine; Q01959; LLC-PK1 hDAT cells, [14C]-dopamine uptake with cocaine IC80; actives deviate in either direction; B-score at 10 µM; 110,000 compounds, 1.3% hits; AID 449768;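 active means Z score or B-score, a plate-position-corrected score, falls beyond the plate's 99.7% confidence bounds, in either direction; inactive means both scores lie inside the 99.7% bounds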
Target sequence (Q01959 whole entry, looked up): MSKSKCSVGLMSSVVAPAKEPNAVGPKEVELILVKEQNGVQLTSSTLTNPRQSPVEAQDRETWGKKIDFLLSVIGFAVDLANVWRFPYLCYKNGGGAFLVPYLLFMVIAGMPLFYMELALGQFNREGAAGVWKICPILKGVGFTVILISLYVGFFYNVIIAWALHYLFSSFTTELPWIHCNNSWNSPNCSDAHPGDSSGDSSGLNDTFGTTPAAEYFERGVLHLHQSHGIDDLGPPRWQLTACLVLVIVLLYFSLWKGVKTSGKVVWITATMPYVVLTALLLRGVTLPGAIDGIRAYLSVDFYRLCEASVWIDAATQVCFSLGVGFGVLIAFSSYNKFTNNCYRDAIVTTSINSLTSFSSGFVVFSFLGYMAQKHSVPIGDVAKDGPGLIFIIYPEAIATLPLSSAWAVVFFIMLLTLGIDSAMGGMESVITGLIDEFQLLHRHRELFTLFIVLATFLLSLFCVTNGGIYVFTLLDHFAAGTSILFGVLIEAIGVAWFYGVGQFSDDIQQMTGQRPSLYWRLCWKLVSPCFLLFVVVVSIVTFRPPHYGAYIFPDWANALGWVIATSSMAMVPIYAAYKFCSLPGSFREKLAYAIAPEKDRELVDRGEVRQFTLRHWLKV
M1 antag = M1 muscarinic receptor (rat) antagonism. P08482. CHO-M1 cells, Fluo-4 calcium, ACh EC80 antagonist mode; active compounds read low. B-score at 10 µM. 64,000 compounds, 3.4% hits. AID 628;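 active means calcium fluorescence response, raw or row-and-column corrected B-score, differing from the plate sample mean either way at a set confidence level, mostly lower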
D1 mod = D1 dopamine receptor (human) allosteric modulation; P21728; HEK293 D1, CRE-luciferase, dopamine EC30 potentiation; actives deviate in either direction; B-score at 10 µM; 58,000 compounds, 5.9% hits; AID 641;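 active means luminescence count or its row- and column-corrected plate score outside the 99.7% band of the plate's sample wells, on either side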
M1 ag = agonists of M1 muscarinic receptor | CHO-M1 cells, Fluo-4 calcium fluorescence, agonist mode; active compounds read high | B-score at 10 µM | 64,000 compounds, 3% hits | AID 626;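 active means fluorescence rise, raw or as B-score row- and column-corrected plate score, outside the 99.7% band of its plate's samples, either direction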
Jurkat viability = reduces viability or proliferation of Jurkat cells. AID 463. inhibition, % at 4 µM. 56,000 compounds, 1.2% hits. Jurkat E6.1 viability, ATP luminescence, 48 h;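 active means inhibition above the mean inhibition of all tested compounds plus 3 SD, cut at about 28% in these data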
HEK293 NFkB inh = lowers PMA/ionomycin-induced NF-kB signal in HEK293 cells | 62,000 compounds, 0.21% hits | HEK-293 NF-kB luciferase reporter, luminescence | inhibition, % at 3 µM;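 active means inhibition above the mean of all tested compounds plus 3 SD, cut at about 40% in these data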
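Timing: 1 h pretreatment, 16 h stimulation, 37 °C; system: HEK-293 cells with stable firefly luciferase reporter driven by four HIV NF-kB elements; doses: 3 µM once, 0.30% DMSO; measured by: luciferase luminescence; control set: DMSO and 10 µM reference inhibitor; repeats: single test; reagent: PMA plus ionomycin mix as NF-kB-activating stimulus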
D1 mod confirm = D1 receptor (human) allosteric modulation, confirmed; shares compounds with D1 mod; HEK293 D1 CRE-luciferase, dopamine EC30 potentiation; active compounds read high; luminescence at 10 µM; 2,200 compounds, 88% hits; AID 642;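 active means luminescence in either of two replicates above the same-plate mean plus 3 SD of the low-dose dopamine control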
D1 ag no DA = D1 (human) signaling in absence of dopamine | shares compounds with D1 mod | HEK293 D1 CRE-luciferase, luminescence, no dopamine; active compounds read high | luminescence at 10 µM | 1,900 compounds, 0.8% hits; in the data active means luminescence above about 3900
Isoprot counter = isoproterenol response counter-screen activity for D1 modulators | shares compounds with D1 mod | AID 647 | calls only at 10 µM | HEK293 D1 CRE-luciferase, isoproterenol EC30 counter-screen | 2,200 compounds, 63% hits;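 active means luminescence in either replicate above plate mean of wells with a partly effective reference agonist dose plus 3 SD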;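 further: isoproterenol raises cAMP through native beta-adrenoceptor Gs so signal bypasses D1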
Of the large screens only hits and unclear results are named; the others gave an inactive call (follow-up assays come after a bar, where shown). An excerpt weighted towards active compounds, which were near 7.6% of everything screened.

O=S(=O)(Nc1cccc(-c2nc3cccnc3s2)c1)c1ccc2c(c1)OCCO2	D1 mod 4.65 | D1 mod confirm 8604 | D1 ag no DA inactive | Isoprot counter inactive
CCC(C)COC(=O)C(C#N)c1nc2ccccc2nc1N1CCCCC1 (stereo not drawn)	none
CCOC(=O)c1[nH]c(C)c(C(=O)Nc2ccc(C)c(C)c2)c1C	none
CCN(CC)CCCNC(=O)c1nn(-c2ccc(OC)cc2OC)c(=O)c2ccccc12	none
COc1ccc(C2=NOC(C(=O)Nc3ccc(C)cc3)C2)cc1OC (stereo not drawn)	D1 mod 20.8 | D1 mod confirm 20008 | D1 ag no DA inactive | Isoprot counter active
CCOC(=O)c1oc2nc(C(C)C)c3c(c2c1N)CC(C)(C)OC3	D1 mod 4.66 | D1 mod confirm 6644 | D1 ag no DA inactive | Isoprot counter active
COc1cccc(N2CCN(Cc3nc(N)nc(N4CCCc5ccccc54)n3)CC2)c1	D1 mod 4.9 | D1 mod confirm 11368 | D1 ag no DA inactive | Isoprot counter active
NC(=O)c1oc2ccccc2c1NC(=O)C1CCCCC1	none
CC(C)OC(=O)CSc1nc2cccnc2n1C1CCCCC1	D1 mod 22.5 | D1 mod confirm 27160 | D1 ag no DA inactive | Isoprot counter active
COc1ccc(Nc2nc(N)nc(SCc3nnc(C)s3)n2)cc1	D1 mod 5.67 | D1 mod confirm 8828 | D1 ag no DA inactive | Isoprot counter active
CCOCc1nnc(NC(=O)c2cc(Cl)ccc2OC)s1	none (no result: M1 antag, D1 mod, M1 ag, Jurkat viability, HEK293 NFkB inh)
COc1ccc(C)cc1NC(=O)C1CCN(S(=O)(=O)c2cccc3cccnc23)CC1	none
CCOc1ccc(-c2cc3nc(C4CCN(C(=O)OC(C)(C)C)CC4)c(C(=O)O)cn3n2)cc1	hDAT+cocaine 3.42, D1 mod 12.7 | D1 mod confirm 13012 | D1 ag no DA inactive | Isoprot counter active
Cc1cc(NC(=O)c2cc(S(=O)(=O)N3CCCCC3)ccc2C)n(-c2ccccn2)n1	D1 mod 21 | D1 mod confirm 16476 | D1 ag no DA inactive | Isoprot counter active
Brc1ccccc1Cn1c(-c2cncs2)nc2ccccc21	D1 mod 10.2 | D1 mod confirm 19056 | D1 ag no DA inactive | Isoprot counter active
Cc1cc(C)c2c(n1)sc1c(N3CCN(CCO)CC3)ncnc12	D1 mod 7.2 | D1 mod confirm 11076 | D1 ag no DA inactive | Isoprot counter active
Cc1cc(C)c(S(C)(=O)=O)c(Sc2ccc(Cl)cc2)n1	none (no result: M1 antag, D1 mod, M1 ag, Jurkat viability, HEK293 NFkB inh)
O=C(CN1C(=O)c2ccccc2C1=O)OCN1C(=O)c2ccccc2C1=O	none (no result: hDAT+cocaine, D1 mod, Jurkat viability, HEK293 NFkB inh)
COc1cccc(/C=N/n2c(SC)nnc2-c2ccccc2)c1OC	D1 mod 5.95 | D1 mod confirm 8100 | D1 ag no DA inactive | Isoprot counter active
COc1ccc(-c2cc(C(=O)N3CCOCC3)no2)cc1OC	D1 mod 5.96 | D1 mod confirm 11468 | D1 ag no DA inactive | Isoprot counter active
CCOC(=O)c1oc2ccccc2c1NC(=O)CN1CCN(C)CC1	D1 mod 3.48 | D1 mod confirm 8308 | D1 ag no DA inactive | Isoprot counter active
COc1ccc(-c2nn(-c3ccccc3)cc2CO)cc1OC	D1 mod 6.68 (no result: M1 antag, M1 ag) | D1 mod confirm 13160 | D1 ag no DA inactive | Isoprot counter active
CCOc1ccccc1C(=O)Nc1ccc2nc(N3CCN(c4ncccn4)CC3)cc(C)c2c1	none (no result: hDAT+cocaine, Jurkat viability)
COc1ccc(C2=CC(c3ccc(OC)c(OC)c3)n3nnnc3N2)c(OC)c1 (stereo not drawn)	D1 mod 9.3 | D1 mod confirm 15796 | D1 ag no DA inactive | Isoprot counter active
O=C1COc2ccccc2N1Cc1ccccc1Cl	D1 mod 4.91 | D1 mod confirm 7968 | D1 ag no DA inactive | Isoprot counter inactive
CCCOc1ccc(C(=O)Nc2ccccc2[N+](=O)[O-])cc1	none (no result: M1 antag, D1 mod, M1 ag, Jurkat viability, HEK293 NFkB inh)
CCc1nc(SCCO)c2oc3ccccc3c2n1	D1 mod 10 | D1 mod confirm 17028 | Isoprot counter active
COc1cc(OC)c(C2C(C(=O)N3CCOCC3)=C(C)NC3=C2C(=O)CC(C)(C)C3)cc1OC (stereo not drawn)	none
Cc1cc(NC(=O)c2cc3n(n2)C(C(F)(F)F)CC(c2ccco2)N3)no1 (stereo not drawn)	none
COc1ncnc2c1oc1nc(C(C)C)c3c(c12)CC(C)(C)OC3	D1 mod 8.71 | D1 mod confirm 20880 | D1 ag no DA inactive | Isoprot counter active
Cc1cccc(C)c1NC(=O)CSc1nnc([C@H](C)NC(=O)OC(C)(C)C)o1	none
COc1cccc(C(=O)Nc2ccc3nc(N4CCOCC4)cc(C)c3c2)c1	none
Cc1ccc(S(=O)(=O)NCCCNC(=O)N2CCOCC2)cc1	D1 mod 2.95 | D1 mod confirm inactive | D1 ag no DA inactive | Isoprot counter inactive
Cc1ccccc1-c1ccc(=O)n(CC(=O)Nc2ccc(N3CCOCC3)cc2)n1	none (no result: D1 mod)
CCOC(=O)c1sc(C)c2c1NC1(CCCCC1)NC2=O	D1 mod 6.2 | D1 mod confirm 14036 | Isoprot counter active
COc1ccc(NC(=O)C2CCN(S(=O)(=O)c3cccc4cccnc34)CC2)cc1OC	D1 mod 3.6 (no result: hDAT+cocaine) | D1 mod confirm 13296 | D1 ag no DA inactive | Isoprot counter active
Cc1cc(C)n(-c2nnc3n2N=C(c2ccccc2)CS3)n1	none
O=C(CSc1nnnn1C1CCCC1)NCc1ccccc1	none (no result: M1 antag, D1 mod, M1 ag, Jurkat viability, HEK293 NFkB inh)
O=C(CCNc1ccc(Cl)c(C(F)(F)F)c1)c1ccco1	none
COC(=O)c1cc2sccc2n1CC(=O)N1CCCc2ccccc21	none
CCOC(=O)c1c(C)[nH]c(C(=O)CN2CCOCC2)c1C	none (no result: D1 mod, Jurkat viability)
CS(=O)(=O)N(Cc1ccccc1F)c1ccccc1	none (no result: M1 antag, D1 mod, M1 ag, Jurkat viability, HEK293 NFkB inh)
CCOC(=O)C1CCN(CC(=O)Nc2c(C(=O)OC)[nH]c3cccc(Cl)c23)CC1	D1 mod 3.73 | D1 mod confirm 9896 | D1 ag no DA inactive | Isoprot counter active
O=c1c2ccccc2c2ccccc2c(=O)n1Cc1cccnc1	D1 mod 2.78 | D1 mod confirm inactive | D1 ag no DA inactive | Isoprot counter inactive
Clc1ccccc1Cn1nnc2c(N3CCCC3)ncnc21	D1 mod 3.8 | D1 mod confirm 13096 | D1 ag no DA inactive | Isoprot counter inactive
CCn1cc(C(=O)O)c(=O)c2cc(F)c(N3CCN(C)CC3)cc21	none (no result: M1 antag, D1 mod, M1 ag, Jurkat viability, HEK293 NFkB inh)
